From ChEMBL document CHEMBL1153929, “Exploration and synthesis of curcumin analogues with improved structural stability both in vitro and in vivo as cytotoxic agents” (Bioorg Med Chem, 2009)

Legend:
[1] = Cytotoxicity against human LS 174T cells after 72 hrs by MTT assay; type: functional, cell-based; conditions: LS174T
Method in brief: (§1)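 Cells were plated at 5000 per well in 1640 medium with 5% heat-inactivated calf serum and penicillin/streptomycin, at 37 °C and 5% CO2. After 24 h, compounds in DMSO were added at final 100, 33.3, 11.1 and 3.7 µg/ml for 72 h. MTT (5 mg/ml in 0.9% NaCl) was then added for 3 h, the formazan dissolved in DMSO, and absorbance read at 570 nm.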

[2] = Metabolic stability in Sprague-Dawley rat plasma assessed as drug recovery at 3.2 ug/ml by RP-HPLC; type: ADME, cell-free; conditions: read-out: Stability
[3] = Mean residence time (0 to t) in healthy Sprague-Dawley rat at 500 mg/kg, po administered as single dose; type: ADME, organism-based; parameters: dose 500 mg/kg, route oral; conditions: in vivo
Method in brief: (§2)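 Four rats per group, dosed once by oral gavage at 500 mg/kg, suspended with the aid of 1% CMCNa. Blood (0.5 ml) was taken from the orbital venous plexus at 0.083, 0.25, 0.5, 1, 2, 4 and 8 h. Plasma (200 µl) was extracted with ethyl acetate/chloroform and assayed by isocratic HPLC on an ODS2 column. Parameters came from non-compartmental analysis.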

[4] = AUC (0 to infinity) in healthy Sprague-Dawley rat at 500 mg/kg, po administered as single dose; type: ADME, organism-based; parameters: dose 500 mg/kg, route oral, time infinity; conditions: plasma; method in brief: as §2
[5] = Mean residence time (0 to infinity) in healthy Sprague-Dawley rat at 500 mg/kg, po administered as single dose; type: ADME, organism-based; parameters: dose 500 mg/kg, route oral; conditions: in vivo; method in brief: as §2
[6] = Hydrolytic stability assessed as compound degradation at 2 mg in sodium dihydrogen phosphate buffered 0.3% sodium carboxymethylcellulose solution at pH 7.4 after 45 hrs by HPLC; type: physicochemical; conditions: read-out: Activity
Method in brief: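 2 mg of sample was vortexed into 1 ml of 0.3% (w/v) CMCNa solution in phosphate buffer at pH 7.4 and kept in the dark at 37 °C. HPLC peak areas were recorded. Degradation = (area at 0 h − area at end time) / area at 0 h × 100%.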

[7] = Half life in healthy Sprague-Dawley rat at 500 mg/kg, po administered as single dose; type: ADME, organism-based; parameters: dose 500 mg/kg, route oral; conditions: in vivo; method in brief: as §2
[8] = Apparent oral clearance in healthy Sprague-Dawley rat at 500 mg/kg, po administered as single dose; type: ADME, organism-based; parameters: dose 500 mg/kg, route oral; conditions: in vivo; method in brief: as §2
[9] = Tmax in healthy Sprague-Dawley rat at 500 mg/kg, po administered as single dose; type: ADME, organism-based; parameters: dose 500 mg/kg, route oral; conditions: in vivo; method in brief: as §2
[10] = Metabolic stability in Sprague-Dawley rat plasma assessed as drug recovery at 0.2 ug/ml by RP-HPLC; type: ADME, cell-free; conditions: read-out: Stability
[11] = Metabolic stability in Sprague-Dawley rat plasma assessed as drug recovery at 0.8 ug/ml by RP-HPLC; type: ADME, cell-free; conditions: read-out: Stability
[12] = tested on: CNE; assay: Cytotoxicity against human CNE cells after 72 hrs by MTT assay; type: functional, cell-based; method in brief: as §1
[13] = AUC (0 to t) in healthy Sprague-Dawley rat at 500 mg/kg, po administered as single dose; type: ADME, organism-based; parameters: dose 500 mg/kg, route oral; conditions: plasma; method in brief: as §2
[14] = Cmax in healthy Sprague-Dawley rat at 500 mg/kg, po administered as single dose; type: ADME, organism-based; parameters: dose 500 mg/kg, route oral; conditions: in vivo; method in brief: as §2
[15] = tested on: HeLa; assay: Cytotoxicity against human HeLa cells after 72 hrs by MTT assay; type: functional, cell-based; method in brief: as §1
[16] = Metabolic stability in Sprague-Dawley rat plasma assessed as drug recovery at 12.8 ug/ml by RP-HPLC; type: ADME, cell-free; conditions: read-out: Stability
[17] = tested on: BGC-823; assay: Cytotoxicity against human BGC823 cells after 72 hrs by MTT assay; type: functional, cell-based; conditions: BGC-823, 72 h; method in brief: as §1
[18] = tested on: PC-3; assay: Cytotoxicity against human PC3 cells after 72 hrs by MTT assay; type: functional, cell-based; conditions: PC-3, 72 h; method in brief: as §1
[19] = tested on: HL-60 (human); assay: Cytotoxicity against human HL60 cells after 72 hrs by MTT assay; conditions: HL-60, 72 h
[20] = Plasma concentration in healthy Sprague-Dawley rat at 500 mg/kg, po administered as single dose after 2 hrs; type: ADME, organism-based; parameters: dose 500 mg/kg, route oral; conditions: read-out: Drug uptake; method in brief: as §2
[21] = Chemical stability assessed as half life in pH 8 buffer containing 10% cyclodextrins; type: physicochemical
[22] = Metabolic stability in Sprague-Dawley rat plasma assessed as drug recovery at 0.05 ug/ml by RP-HPLC; type: ADME, cell-free; conditions: read-out: Stability
[23] = tested on: Blood; assay: Drug level in portal blood of patient with cancer at 3.6 g/day by HPLC; type: ADME, tissue-based; conditions: human, read-out: Drug uptake
[24] = Drug level in bile of patient with cancer at 3.6 g/day by HPLC; type: ADME, tissue-based; conditions: human, in vivo; read-out: Drug uptake
[25] = tested on: KB (human); assay: Cytotoxicity against human KB cells after 72 hrs by MTT assay
[26] = tested on: Liver; assay: Drug level in liver of patient with cancer at 3.6 g/day by HPLC; type: ADME, tissue-based; conditions: human, in vivo; read-out: Drug uptake
[27] = tested on: Blood; assay: Drug level in peripheral blood of patient with cancer at 3.6 g/day by HPLC; type: ADME, tissue-based; conditions: human, read-out: Drug uptake
[28] = Chemical stability assessed as compound degradation in 0.1 M phosphate buffer at pH 7.2 within 30 mins; type: physicochemical; conditions: read-out: Activity

| SMILES | IC50 [1] | remaining at 3.2 ug/ml [2] | MRT last [3] | AUC(0-inf) [4] | MRT inf [5] | degraded at 45 h [6] | half-life [7] | CL/F [8] | Tmax [9] | remaining at 0.2 ug/ml [10] | IC50 [12] | AUC(0-t) [13] | Cmax [14] | IC50 [15] | IC50 [17] | IC50 [18] | also measured |
| --- | --- | --- | --- | --- | --- | --- | --- | --- | --- | --- | --- | --- | --- | --- | --- | --- | --- |
| COc1cc(/C=C/C(=O)/C=C/c2ccc(O)c(OC)c2)ccc1O | 3.7 µM | 97.6% | 2.96 h | 4910 ng·h/mL | 8.48 h | 0% | 5.96 h | 2090 mL/min/kg | 1 h | 96.4% | 6.8 µM | 2960 ng·h/mL | 822 ng/mL |  |  |  | remaining at 0.8 ug/ml [11]: 98.3% |
| O=C(/C=C/c1ccccc1Br)/C=C/c1ccccc1Br | 4 µM | 97.1% | 2.49 h | 14900 ng·h/mL | 4.16 h | 0% | 2.92 h | 650 mL/min/kg | 0.25 h | 96.5% |  | 12100 ng·h/mL | 4100 ng/mL | 34.2 µM | 16.1 µM | 15.4 µM | remaining at 12.8 ug/ml [16]: 95.2% |
| COc1cc(/C=C/C(=O)CC(=O)/C=C/c2ccc(O)c(OC)c2)ccc1O [CURCUMIN] | 6.4 µM | 98.7% | 3.44 h | 672 ng·h/mL | 22.7 h | > 64% | 2.41 h |  | 0.5 h | 98.2% | 32.8 µM | 275 ng·h/mL | 91 ng/mL | 17.5 µM | 16.7 µM | 15 µM | IC50 [19]: 11.6 µM; concentration at 2 h [20]: 40 ng/mL; half-life [21]: 10.5 h; remaining at 0.05 ug/ml [22]: 97.7%; concentration [23]: 1300 nM; concentration [24]: 1300 nM; IC50 [25]: 35.9 µM; concentration [26]: 1300 nM; concentration [27]: 1300 nM; degraded at 0.5 h [28]: 92% |
